Experimental data from ChEMBL document CHEMBL3098105, “7,7'-Diazaindirubin--a small molecule inhibitor of casein kinase 2 in vitro and in cells” (Bioorg Med Chem, 2014).

What was measured:
[1] = biological target: Insulin-like growth factor 1 receptor (Homo sapiens) (UniProt P08069); assay: Inhibition of IGF1-R (unknown origin) assessed as residual activity at 1 uM relative to control
MDA-MB-231 = assay: Antiproliferative activity against human MDA-MB-231 cells after 3 days by sulforhodamine B assay; type: functional; conditions: MDA-MB-231, 72 h
Summary of the method: (§1)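 Tested in the NCI 60 cell line panel. GI50 is the concentration giving 50% inhibition of cell growth, and values are the mean of two series of tests.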

OVCAR-3 = assay: Antiproliferative activity against human OVCAR3 cells after 3 days by sulforhodamine B assay; type: functional; conditions: OVCAR-3, 72 h; summary of the method: as §1
SK-MEL-5 = assay: Antiproliferative activity against human SK-MEL-5 cells after 3 days by sulforhodamine B assay; type: functional; conditions: SK-MEL-5, 72 h; summary of the method: as §1
COLO 205 = assay: Antiproliferative activity against human COLO205 cells after 3 days by sulforhodamine B assay; type: functional; conditions: COLO 205, 72 h; summary of the method: as §1
[2] = biological target: Mitogen-activated protein kinase 14 (Homo sapiens) (UniProt Q16539); assay: Inhibition of human SAPK2alpha assessed as residual activity at 1 uM relative to control
[3] = biological target: Protein kinase C beta type (Homo sapiens) (UniProt P05771); assay: Inhibition of human PKCbeta1 assessed as residual activity at 1 uM relative to control
[4] = biological target: Protein kinase C alpha type (Homo sapiens) (UniProt P17252); assay: Inhibition of human PKCalpha assessed as residual activity at 1 uM relative to control
[5] = biological target: RAC-beta serine/threonine-protein kinase (Homo sapiens) (UniProt P31751); assay: Inhibition of human PKBbeta assessed as residual activity at 1 uM relative to control
[6] = biological target: RAC-alpha serine/threonine-protein kinase (Homo sapiens) (UniProt P31749); assay: Inhibition of human PKBalpha assessed as residual activity at 1 uM relative to control
[7] = biological target: Platelet-derived growth factor receptor alpha (Homo sapiens) (UniProt P16234); assay: Inhibition of human PDGFRalpha assessed as residual activity at 1 uM relative to control
[8] = biological target: PAS domain-containing serine/threonine-protein kinase (Homo sapiens) (UniProt Q96RG2); assay: Inhibition of human PASK assessed as residual activity at 1 uM relative to control
[9] = biological target: Serine/threonine-protein kinase PAK 2 (Homo sapiens) (UniProt Q13177); assay: Inhibition of human PAK2 assessed as residual activity at 1 uM relative to control
[10] = biological target: Serine/threonine-protein kinase MRCK alpha (Homo sapiens) (UniProt Q5VT25); assay: Inhibition of human MRCKalpha assessed as residual activity at 1 uM relative to control
HT-29 = assay: Antiproliferative activity against human HT-29 cells after 3 days by SRB assay; type: functional, cell-based; conditions: HT-29, 72 h
Summary of the method: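 Cells grown at 37 °C, 5% CO2, with 10% heat-inactivated FBS: LXFL529L in RPMI 1640, MCF7 and HT29 in DMEM. Seeded, allowed 24 h growth, then exposed to the drug at various concentrations for 3 days in serum medium. Fixed with TCA for 1 h at 4 °C, stained with 0.4% SRB, eluted in 10 mM Tris pH 10.5, read at 570 nm as % T/C. IC50 taken from dose–response curves of at least three independent experiments.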

[11] = biological target: Dual specificity mitogen-activated protein kinase kinase 1 (Homo sapiens) (UniProt Q02750); assay: Inhibition of human MEK1 assessed as residual activity at 1 uM relative to control
[12] = biological target: Mitogen-activated protein kinase 1 (Homo sapiens) (UniProt P28482); assay: Inhibition of human MAPK2 assessed as residual activity at 1 uM relative to control
[13] = biological target: Mitogen-activated protein kinase 9 (Homo sapiens) (UniProt P45984); assay: Inhibition of human JNK2alpha2 assessed as residual activity at 1 uM relative to control
[14] = biological target: Homeodomain-interacting protein kinase 2 (Homo sapiens) (UniProt Q9H2X6); assay: Inhibition of human HIPK2 assessed as residual activity at 1 uM relative to control
[15] = biological target: Rhodopsin kinase GRK7 (Homo sapiens) (UniProt Q8WTQ7); assay: Inhibition of human GRK7 assessed as residual activity at 1 uM relative to control
[16] = biological target: Mitogen-activated protein kinase kinase kinase kinase 2 (Homo sapiens) (UniProt Q12851); assay: Inhibition of human GCK assessed as residual activity at 1 uM relative to control
[17] = biological target: Tyrosine-protein kinase Fer (Homo sapiens) (UniProt P16591); assay: Inhibition of human Fer assessed as residual activity at 1 uM relative to control
[18] = biological target: Receptor tyrosine-protein kinase erbB-4 (Homo sapiens) (UniProt Q15303); assay: Inhibition of human ErbB4 assessed as residual activity at 1 uM relative to control
[19] = biological target: Myotonin-protein kinase (Homo sapiens) (UniProt Q09013); assay: Inhibition of human DMPK assessed as residual activity at 1 uM relative to control
[20] = biological target: Tyrosine-protein kinase BTK (Homo sapiens) (UniProt Q06187); assay: Inhibition of human BTK assessed as residual activity at 1 uM relative to control
Homo sapiens = species on record: Homo sapiens; assay: Inhibition of S6K (unknown origin) assessed as residual activity at 10 uM relative to control
[21] = biological target: Focal adhesion kinase 1 (Homo sapiens) (UniProt Q05397); assay: Inhibition of FAK fl (unknown origin) assessed as residual activity at 10 uM relative to control
[22] = biological target: Cyclin-dependent kinase 2/cyclin E1 (Homo sapiens) (UniProt P24864+P24941); assay: Inhibition of CDK2/CycE (unknown origin) assessed as residual activity at 10 uM relative to control; type: protein-complex assay
[23] = biological target: Serine/threonine-protein kinase B-raf (Homo sapiens) (UniProt P15056); assay: Inhibition of wild type B-RAF (unknown origin) assessed as residual activity at 10 uM relative to control
[24] = biological target: Proto-oncogene tyrosine-protein kinase Src (Homo sapiens) (UniProt P12931); assay: Inhibition of SRC (unknown origin) assessed as residual activity at 1 uM relative to control

Sequence of Tyrosine-protein kinase BTK (Homo sapiens) (Q06187 whole entry): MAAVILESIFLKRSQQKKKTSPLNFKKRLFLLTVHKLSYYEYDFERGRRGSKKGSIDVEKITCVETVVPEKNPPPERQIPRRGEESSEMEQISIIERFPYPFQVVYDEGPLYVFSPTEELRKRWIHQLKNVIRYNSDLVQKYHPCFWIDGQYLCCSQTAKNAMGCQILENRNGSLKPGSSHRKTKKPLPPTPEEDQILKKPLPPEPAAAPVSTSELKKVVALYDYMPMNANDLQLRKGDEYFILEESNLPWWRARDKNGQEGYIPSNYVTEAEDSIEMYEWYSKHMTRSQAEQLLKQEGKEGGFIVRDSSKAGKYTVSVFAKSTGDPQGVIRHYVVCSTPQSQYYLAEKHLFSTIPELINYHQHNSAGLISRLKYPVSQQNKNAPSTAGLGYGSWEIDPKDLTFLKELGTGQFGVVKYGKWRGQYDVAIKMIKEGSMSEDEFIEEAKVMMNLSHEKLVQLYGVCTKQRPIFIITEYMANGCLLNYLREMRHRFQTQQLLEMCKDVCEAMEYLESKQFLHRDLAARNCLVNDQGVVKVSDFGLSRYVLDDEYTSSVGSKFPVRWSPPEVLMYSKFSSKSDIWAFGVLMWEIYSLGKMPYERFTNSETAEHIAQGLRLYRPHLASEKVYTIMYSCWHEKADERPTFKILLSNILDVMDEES
Sequence of PAS domain-containing serine/threonine-protein kinase (Homo sapiens) (Q96RG2 whole entry, the tested form may be a part): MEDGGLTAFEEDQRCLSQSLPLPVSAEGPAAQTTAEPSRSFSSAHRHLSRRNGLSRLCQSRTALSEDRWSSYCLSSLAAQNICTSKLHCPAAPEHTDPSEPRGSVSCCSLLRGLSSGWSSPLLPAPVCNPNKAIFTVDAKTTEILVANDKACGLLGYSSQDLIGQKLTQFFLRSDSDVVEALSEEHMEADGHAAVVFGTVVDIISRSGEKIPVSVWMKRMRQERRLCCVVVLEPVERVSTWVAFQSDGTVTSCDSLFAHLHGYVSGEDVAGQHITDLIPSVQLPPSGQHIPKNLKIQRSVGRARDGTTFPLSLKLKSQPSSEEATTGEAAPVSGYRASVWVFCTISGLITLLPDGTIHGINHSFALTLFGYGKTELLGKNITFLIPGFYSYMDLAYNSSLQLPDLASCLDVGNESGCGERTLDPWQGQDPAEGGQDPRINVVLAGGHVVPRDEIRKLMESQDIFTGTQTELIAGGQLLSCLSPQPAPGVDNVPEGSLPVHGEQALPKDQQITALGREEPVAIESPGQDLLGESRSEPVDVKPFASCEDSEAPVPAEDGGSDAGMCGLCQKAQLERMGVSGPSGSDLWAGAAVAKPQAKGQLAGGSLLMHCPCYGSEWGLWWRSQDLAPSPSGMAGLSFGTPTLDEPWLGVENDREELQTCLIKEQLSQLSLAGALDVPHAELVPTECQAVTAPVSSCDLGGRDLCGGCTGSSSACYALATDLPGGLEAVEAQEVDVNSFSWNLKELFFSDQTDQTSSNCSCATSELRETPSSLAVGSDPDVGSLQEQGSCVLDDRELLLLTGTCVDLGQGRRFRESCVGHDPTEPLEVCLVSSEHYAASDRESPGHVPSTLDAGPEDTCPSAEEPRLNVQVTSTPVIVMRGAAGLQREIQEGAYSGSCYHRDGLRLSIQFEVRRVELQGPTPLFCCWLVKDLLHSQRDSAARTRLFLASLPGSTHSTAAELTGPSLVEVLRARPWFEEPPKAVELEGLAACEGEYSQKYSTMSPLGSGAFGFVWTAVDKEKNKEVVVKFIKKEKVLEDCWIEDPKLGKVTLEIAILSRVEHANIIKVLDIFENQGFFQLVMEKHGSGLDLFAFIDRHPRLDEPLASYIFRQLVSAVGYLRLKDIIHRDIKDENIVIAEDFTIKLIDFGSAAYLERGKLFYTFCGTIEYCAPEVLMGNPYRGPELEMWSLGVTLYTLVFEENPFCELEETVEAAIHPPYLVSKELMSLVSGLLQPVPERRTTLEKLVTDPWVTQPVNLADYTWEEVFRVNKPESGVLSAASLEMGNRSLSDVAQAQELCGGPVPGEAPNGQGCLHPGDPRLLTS
Sequence of Mitogen-activated protein kinase 14 (Homo sapiens) (Q16539 whole entry): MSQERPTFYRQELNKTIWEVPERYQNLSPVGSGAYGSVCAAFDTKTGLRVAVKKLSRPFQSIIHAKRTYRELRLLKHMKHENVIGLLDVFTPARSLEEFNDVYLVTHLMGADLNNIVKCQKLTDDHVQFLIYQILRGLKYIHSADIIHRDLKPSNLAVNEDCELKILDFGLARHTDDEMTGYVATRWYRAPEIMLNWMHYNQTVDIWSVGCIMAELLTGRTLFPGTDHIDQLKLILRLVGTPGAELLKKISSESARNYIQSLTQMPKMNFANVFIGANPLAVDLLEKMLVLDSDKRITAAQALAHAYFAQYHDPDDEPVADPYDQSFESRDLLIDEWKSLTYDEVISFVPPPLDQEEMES
Sequence of Rhodopsin kinase GRK7 (Homo sapiens) (Q8WTQ7 whole entry): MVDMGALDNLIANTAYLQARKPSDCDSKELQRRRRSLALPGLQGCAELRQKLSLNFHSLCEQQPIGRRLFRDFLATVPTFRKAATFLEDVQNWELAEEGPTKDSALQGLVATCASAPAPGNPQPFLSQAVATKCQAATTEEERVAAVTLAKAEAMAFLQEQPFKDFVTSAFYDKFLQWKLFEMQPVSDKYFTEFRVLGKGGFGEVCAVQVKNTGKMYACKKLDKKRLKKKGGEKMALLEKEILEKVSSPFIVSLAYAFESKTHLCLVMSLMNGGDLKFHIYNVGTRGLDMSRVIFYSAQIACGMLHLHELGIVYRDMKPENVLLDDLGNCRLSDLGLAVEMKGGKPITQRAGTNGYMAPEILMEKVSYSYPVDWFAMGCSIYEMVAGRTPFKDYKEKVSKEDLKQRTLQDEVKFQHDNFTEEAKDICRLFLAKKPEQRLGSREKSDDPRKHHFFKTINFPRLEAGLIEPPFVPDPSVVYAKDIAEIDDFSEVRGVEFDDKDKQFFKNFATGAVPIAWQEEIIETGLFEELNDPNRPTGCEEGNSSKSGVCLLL
Sequence of Insulin-like growth factor 1 receptor (Homo sapiens) (P08069 31-736 limits assumed): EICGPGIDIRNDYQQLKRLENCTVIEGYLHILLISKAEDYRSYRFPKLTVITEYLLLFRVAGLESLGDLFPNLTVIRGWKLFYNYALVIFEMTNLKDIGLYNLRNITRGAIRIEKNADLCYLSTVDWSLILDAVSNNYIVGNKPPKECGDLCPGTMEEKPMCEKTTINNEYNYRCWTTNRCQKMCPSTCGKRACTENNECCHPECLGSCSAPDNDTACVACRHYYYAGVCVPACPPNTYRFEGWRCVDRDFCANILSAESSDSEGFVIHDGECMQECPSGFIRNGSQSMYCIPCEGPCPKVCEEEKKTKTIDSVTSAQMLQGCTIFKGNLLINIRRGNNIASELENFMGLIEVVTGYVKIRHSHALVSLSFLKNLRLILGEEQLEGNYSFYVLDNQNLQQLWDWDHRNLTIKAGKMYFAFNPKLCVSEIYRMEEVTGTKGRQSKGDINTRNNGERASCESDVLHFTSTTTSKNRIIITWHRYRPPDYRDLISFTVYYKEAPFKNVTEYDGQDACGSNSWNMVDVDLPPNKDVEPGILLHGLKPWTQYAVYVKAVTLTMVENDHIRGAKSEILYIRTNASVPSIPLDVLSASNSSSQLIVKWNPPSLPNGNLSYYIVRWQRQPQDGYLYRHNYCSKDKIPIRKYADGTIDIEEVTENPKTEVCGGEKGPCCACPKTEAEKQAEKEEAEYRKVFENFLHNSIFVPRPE
Sequence of Insulin-like growth factor 1 receptor (Homo sapiens) (P08069 741-1367 limits assumed): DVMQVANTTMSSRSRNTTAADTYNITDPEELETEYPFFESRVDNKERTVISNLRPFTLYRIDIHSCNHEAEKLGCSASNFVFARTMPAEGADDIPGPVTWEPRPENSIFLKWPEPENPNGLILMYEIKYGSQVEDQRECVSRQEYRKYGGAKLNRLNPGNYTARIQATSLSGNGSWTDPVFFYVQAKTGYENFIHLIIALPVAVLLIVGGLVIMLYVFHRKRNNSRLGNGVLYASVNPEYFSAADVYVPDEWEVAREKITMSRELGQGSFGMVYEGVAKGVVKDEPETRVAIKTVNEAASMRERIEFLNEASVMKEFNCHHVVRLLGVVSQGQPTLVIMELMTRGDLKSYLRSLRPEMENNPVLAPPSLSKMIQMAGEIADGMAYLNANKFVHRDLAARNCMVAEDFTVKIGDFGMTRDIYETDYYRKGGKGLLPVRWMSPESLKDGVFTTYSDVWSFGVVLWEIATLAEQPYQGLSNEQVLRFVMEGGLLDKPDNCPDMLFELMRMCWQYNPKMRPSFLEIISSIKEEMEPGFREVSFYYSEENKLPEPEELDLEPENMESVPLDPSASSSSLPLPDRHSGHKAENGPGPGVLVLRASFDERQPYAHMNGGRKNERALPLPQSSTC
Sequence of RAC-beta serine/threonine-protein kinase (Homo sapiens) (P31751 whole entry): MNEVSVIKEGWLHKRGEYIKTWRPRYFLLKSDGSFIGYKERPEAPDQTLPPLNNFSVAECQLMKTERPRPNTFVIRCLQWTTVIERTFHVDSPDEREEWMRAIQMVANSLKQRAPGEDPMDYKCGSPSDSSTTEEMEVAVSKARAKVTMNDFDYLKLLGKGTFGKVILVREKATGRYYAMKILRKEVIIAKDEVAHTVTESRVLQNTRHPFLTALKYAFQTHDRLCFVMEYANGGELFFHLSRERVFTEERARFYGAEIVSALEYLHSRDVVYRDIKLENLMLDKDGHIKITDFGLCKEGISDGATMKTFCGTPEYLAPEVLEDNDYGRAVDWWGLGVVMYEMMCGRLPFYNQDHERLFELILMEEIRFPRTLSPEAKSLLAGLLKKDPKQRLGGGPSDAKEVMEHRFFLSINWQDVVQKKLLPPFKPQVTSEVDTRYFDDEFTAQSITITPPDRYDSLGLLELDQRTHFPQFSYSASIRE

## O=C1Nc2ncccc2/C1=C1/Nc2ncccc2C1=O
[1]
  Activity: 94%
MDA-MB-231
  GI50: 1700 nM
OVCAR-3
  GI50: 289 nM
SK-MEL-5
  GI50: 160 nM
COLO 205
  GI50: 372 nM
[2]
  Activity: 111%
[3]
  Activity: 105%
[4]
  Activity: 88%
[5]
  Activity: 87%
[6]
  Activity: 94%
[7]
  Activity: 96%
[8]
  Activity: 132%
[9]
  Activity: 124%
[10]
  Activity: 119%
HT-29
  IC50: 2000 nM
[11]
  Activity: 96%
[12]
  Activity: 104%
[13]
  Activity: 101%
[14]
  Activity: 115%
[15]
  Activity: 96%
[16]
  Activity: 102%
[17]
  Activity: 102%
[18]
  Activity: 121%
[19]
  Activity: 95%
[20]
  Activity: 140%
Homo sapiens
  Activity: 99%
[21]
  Activity: 63%
[22]
  Activity: 77%
[23]
  Activity: 94%
[24]
  Activity: 99%
